Results on three molecules are retold here after ChEMBL document CHEMBL5705894, “SB1518, a novel macrocyclic pyrimidine-based JAK2 inhibitor for the treatment of myeloid and lymphoid malignancies” (Leukemia, 2011).

Molecules are shown by their SMILES. Activity calls are given as the source filed them. The calls are words filed in the database; no cut-off is given here.

For data set [1], the system named is Tyrosine-protein kinase JAK2 (Homo sapiens), O60674 [V617F]. The note with it: HEL 92.1.7, dose 1000.0 nM, time 3.0 hrs.
Chain of Tyrosine-protein kinase JAK2 (Homo sapiens), O60674 [V617F] (O60674 whole entry V617F): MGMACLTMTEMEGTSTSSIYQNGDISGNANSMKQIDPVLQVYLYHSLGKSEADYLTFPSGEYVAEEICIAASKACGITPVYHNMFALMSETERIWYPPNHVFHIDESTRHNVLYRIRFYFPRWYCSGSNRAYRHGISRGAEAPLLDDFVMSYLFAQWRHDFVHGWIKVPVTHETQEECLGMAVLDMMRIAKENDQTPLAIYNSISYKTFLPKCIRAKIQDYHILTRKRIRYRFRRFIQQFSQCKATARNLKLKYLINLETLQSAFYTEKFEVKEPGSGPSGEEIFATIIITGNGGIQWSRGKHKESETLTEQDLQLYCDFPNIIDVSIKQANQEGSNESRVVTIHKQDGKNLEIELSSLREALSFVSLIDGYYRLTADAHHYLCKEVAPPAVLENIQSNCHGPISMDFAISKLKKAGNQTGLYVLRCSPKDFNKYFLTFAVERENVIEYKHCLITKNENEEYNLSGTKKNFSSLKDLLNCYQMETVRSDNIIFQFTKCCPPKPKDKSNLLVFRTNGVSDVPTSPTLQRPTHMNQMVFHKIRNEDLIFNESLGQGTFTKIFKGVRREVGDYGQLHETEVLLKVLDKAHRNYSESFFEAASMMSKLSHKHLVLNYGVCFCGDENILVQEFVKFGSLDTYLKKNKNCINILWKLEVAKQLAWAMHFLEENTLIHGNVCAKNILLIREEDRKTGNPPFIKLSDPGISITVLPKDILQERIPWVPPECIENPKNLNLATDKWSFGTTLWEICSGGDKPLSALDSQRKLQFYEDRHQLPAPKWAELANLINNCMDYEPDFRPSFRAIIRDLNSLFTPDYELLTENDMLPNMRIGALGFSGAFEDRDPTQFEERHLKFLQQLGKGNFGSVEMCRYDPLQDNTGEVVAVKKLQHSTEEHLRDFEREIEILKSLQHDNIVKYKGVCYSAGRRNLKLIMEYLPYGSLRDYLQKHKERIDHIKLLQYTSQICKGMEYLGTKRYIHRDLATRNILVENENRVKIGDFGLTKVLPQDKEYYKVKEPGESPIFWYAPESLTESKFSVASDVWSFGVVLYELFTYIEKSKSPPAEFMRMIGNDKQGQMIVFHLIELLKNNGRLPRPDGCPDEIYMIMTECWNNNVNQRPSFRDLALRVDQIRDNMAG
Data set [2] in a line: Induction of apoptosis in human EPC cells derived from healthy volunteers assessed as activation of caspase-3/7 level incubated for 16 hrs. The data set is classed as toxicity, cell-based.
Data set [3] is described as follows: Toxicity in SCID Beige mouse xenografted with human SET2 cells assessed as hematocrit count at 150 mg/kg, po administered for 18 days by ScilVET abc hematology analyzer method. The data set is classed as organism-based. Particulars: in vivo, 432 h, time 18 day.
The test system of data set [4] is BaF3. As to the kind of experiment: Cytotoxicity against mouse BaF3 cells expressing JAK2 V617F mutant xenografted in athymic BALB/c nude mouse assessed as inhibition of cell viability administered for 24 hrs by CellTiterGlo assay. Type of data set: toxicity, cell-based. The note with it: in vivo, po, 150 mg/kg.
Data set [5] can be described thus: Induction of apoptosis in human EPC cells derived from polycythemia vera patients assessed as activation of caspase-3/7 level incubated for 16 hrs. Particulars: human, epc, time 16 hrs. Type of data set: toxicity, cell-based.
Data set [6] can be described thus: Toxicity in athymic BALB/c nude mouse xenografted with mouse Ba/F3 cells harboring JAK2 V617F mutant assessed as spleen weight at 150 mg/kg, po administered for 13 days relative to control. The note with it: in vivo, 312 h.
The nature of data set [7]: Toxicity in SCID Beige mouse xenografted with human SET2 cells assessed as increase in body weight at 150 mg/kg, po administered for 18 days relative to control. The note with it: in vivo, 432 h, time 18 day. The data set is classed as organism-based. For orientation: In xenograft studies the graft and the host belong to different species.
The nature of data set [8]: Toxicity in athymic BALB/c nude mouse xenografted with mouse Ba/F3 cells harboring JAK2 V617F mutant assessed as liver weight at 150 mg/kg, po administered for 12 days relative to control. The data set is classed as organism-based, BaF3. Particulars: in vivo, 288 h, time 12 day. In outline: (§1)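 Ba/F3-JAK2V617F cells (2 × 10^6 in serum-free medium) were injected into the tail vein of BALB/c nude mice. From day 4 after inoculation, mice got SB1518 by oral gavage (10 ml/kg) at 50 or 150 mg/kg once daily. Groups held 10 mice, and four naive mice gave baseline values.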

A short description of data set [9]: Toxicity in athymic BALB/c nude mouse xenografted with mouse Ba/F3 cells harboring JAK2 V617F mutant assessed as weight loss at 150 mg/kg, po administered for 12 days. The data set is classed as organism-based, BaF3. Particulars: in vivo, 288 h, time 12 day. In outline:
as §1

A short description of data set [10]: Toxicity in athymic BALB/c nude mouse xenografted with mouse Ba/F3 cells harboring JAK2 V617F mutant assessed as platelet count at 150 mg/kg, po administered for 12 days by ScilVET abc hematology analyzer method. Type of data set: organism-based, BaF3. The note with it: in vivo, 288 h, time 12 day. The method in brief:
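Engraftment model: BALB/c nude mice were given 2 × 10^6 Ba/F3-JAK2V617F cells i.v. by tail vein. Once-daily oral gavage (10 ml/kg) of 50 or 150 mg/kg began on day 4 after inoculation, with 10 mice per group and four naive mice as baseline. Blood counts were taken on a veterinary hematology analyzer.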

Data set [11] is described as follows: Cytotoxicity against human EPC cells derived from healthy volunteers assessed as inhibition of cell viability incubated for 48 hrs by CellTiterGlo assay. The data set is classed as toxicity, cell-based. The method in brief: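 Erythroid progenitors expanded from PBMCs of PV patients or normal volunteers using a 2-step protocol. On day 12 of expansion, cells were exposed to compound for 48 h and viability was read by CellTiter-Glo. Day-12 cells were phenotyped by CD71/CD235A flow staining.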

The nature of data set [12]: Toxicity in athymic BALB/c nude mouse xenografted with mouse Ba/F3 cells harboring JAK2 V617F mutant assessed as hematocrit count at 150 mg/kg, po administered for 12 days by ScilVET abc hematology analyzer method. Type of data set: organism-based, BaF3. Particulars: in vivo, 288 h, time 12 day. In outline: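 BALB/c nude mice were injected in the tail vein with 2 × 10^6 Ba/F3-JAK2V617F cells in serum-free medium. Oral dosing at 50 or 150 mg/kg once daily began on day 4, with 10 mice per group and 4 naive baseline mice. Blood counts were taken on a hematology analyzer.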

Data set [13] in a line: Toxicity in SCID Beige mouse xenografted with human SET2 cells assessed as leukopenia at 150 mg/kg, po administered for 18 days by ScilVET abc hematology analyzer method. Type of data set: organism-based. The note with it: in vivo, 432 h, time 18 day.
A short description of data set [14]: AUC (0 to infinity) in athymic BALB/c nude mouse xenografted with mouse BaF3 cells at 150 mg/kg, po administered for 24 hrs by HPLC analysis. The data set is classed as ADME, organism-based. Particulars: in vivo.
A short description of data set [15]: Toxicity in SCID Beige mouse xenografted with human SET2 cells assessed as platelet count at 150 mg/kg, po administered for 18 days by ScilVET abc hematology analyzer method. Type of data set: organism-based. The note with it: in vivo, 432 h, time 18 day.
The nature of data set [16]: Cytotoxicity against human Myeloid progenitor cells assessed as inhibition of colony growth formation. The data set is classed as toxicity, cell-based, Myeloid progenitor cell. In outline:
(§2)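 PBMCs from PV patients, 2–8 × 10^5 per plate, were plated in minimal methylcellulose medium with graded drug concentrations or DMSO, in triplicate. After 14 days, erythroid (BFU-E, CFU-E) and myeloid (CFU-M, CFU-GM) colonies were counted.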

The nature of data set [17]: Cytotoxicity against human Erythroid progenitor cells assessed as inhibition of colony growth formation. Type of data set: toxicity, cell-based, Erythroid progenitor cell. In outline: as §2
The nature of data set [18]: Toxicity in SCID Beige mouse xenografted with human SET2 cells assessed as decrease in body weight at 75 mg/kg, po administered for 18 days relative to control. The data set is classed as organism-based. Also on record: scale not given: the % may be the effect or the level left. Particulars: in vivo, 432 h, time 18 day.

As to `CC(C)(C)c1nc2c3ccc(F)cc3c3c(=O)[nH]ccc3c2[nH]1`, the inhibition result in data set [1] was “Active”.

One may read the EC50 as the concentration needed to bring the measured effect to its halfway point. In general, IC50 refers to the midpoint of a concentration-inhibition curve. As a reminder, the AUC(0-inf) is the area under the concentration-time curve extrapolated to infinity. In the case of `C1=C/COCc2cc(ccc2OCCN2CCCC2)Nc2nccc(n2)-c2cccc(c2)COC/1` [PACRITINIB], the EC50 at 16 h in data set [2] (EPC cells derived from healthy volunteers) turned out to be 224 nM. The Activity entry in [2] (epc, 16 h) is on record as “Dose-Dependent Effect”; in data set [3], “Non-Toxic”; in data set [5], “Dose-Dependent Effect”; in [6], 60%; in [7] it was 0.2%; in data set [8], 92%. The Activity entry in data set [9] was “Non-Toxic”; in data set [10], “Non-Toxic”; in [12] it was “Non-Toxic”; in [13], “Non-Toxic”; in data set [15], “Non-Toxic”; in [18], 10.1%. Besides, the FIC50 in [4] is 0.16 µM. The IC50 at 48 h in [11] amounted to 230 nM. The molecule further came in with a total exposure AUC(0-inf) in data set [14] of 220 ng·h/mL. The IC50 in data set [16] and in [17] was 63 nM throughout.

In the case of `Cc1cnc(Nc2ccc(OCCN3CCCC3)cc2)nc1Nc1cccc(S(=O)(=O)NC(C)(C)C)c1`, the inhibition entry in data set [1] was “Active”.
